According to ChEMBL document CHEMBL1155985, “Water-soluble phosphate prodrugs of pleuromutilin analogues with potent in vivo antibacterial activity against Gram-positive pathogens” (Bioorg Med Chem Lett, 2009):
≈ marks a conversion by molar mass, not a printed value.

Tests used:
Staphylococcus aureus [1] = assay: Antibacterial activity against methicillin-resistant Staphylococcus aureus by agar dilution method; assay type: functional
Summary of the method: (§1)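 MICs by agar dilution following NCCLS guidance against resistant and susceptible Gram-positive strains; retapamulin and linezolid run as positive controls.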

[2] = system: Staphylococcus epidermidis; assay: Antibacterial activity against methicillin-resistant Staphylococcus epidermidis by agar dilution method; assay type: functional; summary of the method: as §1
Staphylococcus aureus [3] = assay: Antibacterial activity against methicillin-susceptible Staphylococcus aureus by agar dilution method; assay type: functional; summary of the method: as §1
[4] = system: Staphylococcus epidermidis; assay: Antibacterial activity against methicillin-susceptible Staphylococcus epidermidis by agar dilution method; assay type: functional; summary of the method: as §1
Streptococcus pneumoniae = assay: Antibacterial activity against Streptococcus pneumoniae by agar dilution method; assay type: functional
Summary of the method: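 MIC was measured by agar dilution following NCCLS guidelines, with retapamulin and linezolid as positive controls.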

Staphylococcus aureus [5] = assay: Antibacterial activity against methicillin-resistant Staphylococcus aureus 236-29 infected in mouse dosed 1 hr and 4 hr after infection, iv; assay type: functional; details: 236-29, iv
Summary of the method: (§2)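 Lethal systemic S. aureus infection in mice, inoculated intraperitoneally; test agent given iv twice, at 1 h and 4 h post-infection. ED50 taken as the dose giving 50% mouse survival, reported with 95% confidence ranges.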

Staphylococcus aureus [6] = assay: Antibacterial activity against methicillin-susceptible Staphylococcus aureus 232-51 infected in mouse dosed 1 hr and 4 hr after infection, iv; assay type: functional; details: 232-51, iv; summary of the method: as §2
[7] = Toxicity against iv dosed ICR mouse; assay type: organism-based; details: in vivo
Summary of the method: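 Acute toxicity after iv administration in SPF-level ICR mice (n = 50); LD50 determined.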

Rattus norvegicus [8] = assay: Cmax in Sprague-Dawley rat assessed as parent drug level at 10 mg/kg, iv; assay type: ADME, organism-based; parameters: dose 10 mg/kg, route intravenous; details: in vivo
Summary of the method: (§3)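 Male Sprague-Dawley rats (n = 3) were dosed iv with the phosphate prodrug at 10, 30 or 100 mg/kg. Plasma levels of the parent drug were measured over time. Tmax, Cmax, AUC and elimination half-life were then derived from these levels.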

Rattus norvegicus [9] = assay: Cmax in Sprague-Dawley rat assessed as parent drug level at 100 mg/kg, iv; assay type: ADME, organism-based; parameters: dose 100 mg/kg, route intravenous; details: in vivo; summary of the method: as §3
Rattus norvegicus [10] = assay: Tmax in Sprague-Dawley rat assessed as parent drug level at 100 mg/kg, iv; assay type: ADME, organism-based; parameters: dose 100 mg/kg, route intravenous; details: in vivo; summary of the method: as §3
Rattus norvegicus [11] = assay: Half life in Sprague-Dawley rat assessed as parent drug level at 100 mg/kg, iv; assay type: ADME, organism-based; parameters: dose 100 mg/kg, route intravenous; details: in vivo; summary of the method: as §3
Rattus norvegicus [12] = assay: AUC (0 to infinity) in Sprague-Dawley rat assessed as parent drug level at 100 mg/kg, iv; assay type: ADME, organism-based, Plasma; parameters: dose 100 mg/kg, route intravenous, time infinity; details: in vivo; summary of the method: as §3
Rattus norvegicus [13] = assay: Half life in Sprague-Dawley rat assessed as parent drug level at 10 mg/kg, iv; assay type: ADME, organism-based; parameters: dose 10 mg/kg, route intravenous; details: in vivo; summary of the method: as §3
[14] = Stability in buffer at pH 7.4 assessed as remaining compound at 10 mg/ml after 8 hrs; assay type: physicochemical; details: read-out: Activity
Summary of the method: (§4)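 Compounds at 10 mg/mL in pH 7.4 buffer were kept at room temperature. Percent parent remaining was measured by UV/HPLC at 8 h and at 14 days.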

Rattus norvegicus [15] = assay: Cmax in Sprague-Dawley rat assessed as parent drug level at 30 mg/kg, iv; assay type: ADME, organism-based; parameters: dose 30 mg/kg, route intravenous; details: in vivo; summary of the method: as §3
Rattus norvegicus [16] = assay: Tmax in Sprague-Dawley rat assessed as parent drug level at 10 mg/kg, iv; assay type: ADME, organism-based; parameters: dose 10 mg/kg, route intravenous; details: in vivo; summary of the method: as §3
Rattus norvegicus [17] = assay: AUC (0 to infinity) in Sprague-Dawley rat assessed as parent drug level at 30 mg/kg, iv; assay type: ADME, organism-based, Plasma; parameters: time infinity, dose 30 mg/kg, route intravenous; details: in vivo; summary of the method: as §3
[18] = Aqueous solubility of the compound; assay type: physicochemical
Rattus norvegicus [19] = assay: Tmax in Sprague-Dawley rat assessed as parent drug level at 30 mg/kg, iv; assay type: ADME, organism-based; parameters: dose 30 mg/kg, route intravenous; details: in vivo; summary of the method: as §3
[20] = Stability in buffer at pH 7.4 assessed as remaining compound at 10 mg/ml after 14 days; assay type: physicochemical; details: read-out: Activity; summary of the method: as §4
Rattus norvegicus [21] = assay: Half life in Sprague-Dawley rat assessed as parent drug level at 30 mg/kg, iv; assay type: ADME, organism-based; parameters: dose 30 mg/kg, route intravenous; details: in vivo; summary of the method: as §3
Rattus norvegicus [22] = assay: AUC (0 to infinity) in Sprague-Dawley rat assessed as parent drug level at 10 mg/kg, iv; assay type: ADME, organism-based, Plasma; parameters: dose 10 mg/kg, route intravenous, time infinity; details: in vivo; summary of the method: as §3
[23] = Staphylococcus aureus, read-out: MIC

remaining at 8 h, 10 mg/ml [14] [%]	solubility [18] [mg/mL]	remaining at 336 h, 10 mg/ml [20] [%]	SMILES	MIC (Staphylococcus aureus [1]) [µg/mL]	MIC [2] [µg/mL]	MIC [4] [µg/mL]	MIC (Streptococcus pneumoniae) [µg/mL]	MIC (Staphylococcus aureus [3]; [23]) [µg/mL]	other results
–	–	–	CC(=O)NC[C@H]1CN(c2ccc(N3CCOCC3)c(F)c2)C(=O)O1 [LINEZOLID]	1 (≈ 2.96 µM)	1 (≈ 2.96 µM)	0.5 (≈ 1.48 µM)	–	–	MIC (Staphylococcus aureus [3]): 0.5 µg/mL (≈ 1.48 µM)
–	–	–	C=C[C@]1(C)C[C@@H](OC(=O)CS[C@@H]2C[C@H]3CC[C@@H](C2)N3C)[C@]2(C)[C@H](C)CC[C@]3(CCC(=O)[C@H]32)[C@@H](C)[C@@H]1O [RETAPAMULIN]	0.031 (≈ 0.0599 µM)	0.031 (≈ 0.0599 µM)	0.031 (≈ 0.0599 µM)	0.031 (≈ 0.0599 µM)	0.031 (≈ 0.0599 µM)	–
–	–	–	C=C[C@]1(C)C[C@@H](OC(=O)NC(=O)c2ccc(O)cc2)[C@]2(C)[C@H](C)CC[C@]3(CCC(=O)[C@@H]32)[C@@H](C)[C@@H]1O	0.125 (≈ 0.258 µM)	0.125 (≈ 0.258 µM)	0.0625 (≈ 0.129 µM)	0.25 (≈ 0.517 µM)	0.125 (≈ 0.258 µM)	–
–	–	–	CN[C@H](CC(C)C)C(=O)N[C@H]1C(=O)N[C@@H](CC(N)=O)C(=O)N[C@H]2C(=O)N[C@H]3C(=O)N[C@H](C(=O)N[C@H](C(=O)O)c4cc(O)cc(O)c4-c4cc3ccc4O)[C@H](O)c3ccc(c(Cl)c3)Oc3cc2cc(c3O[C@@H]2O[C@H](CO)[C@@H](O)[C@H](O)[C@H]2O[C@H]2C[C@](C)(N)[C@H](O)[C@H](C)O2)Oc2ccc(cc2Cl)[C@H]1O [VANCOMYCIN]	–	–	–	–	–	ED50 (Staphylococcus aureus [5]): 15.8 mg/kg; ED50 (Staphylococcus aureus [6]): 13.5 mg/kg
100	52.3	99.5	CC[C@]1(C)C[C@@H](OC(=O)NC(=O)c2ccc(O)cc2)[C@]2(C)[C@H](C)CC[C@]3(CCC(=O)[C@@H]32)[C@@H](C)[C@@H]1OP(=O)([O-])[O-].[Na+].[Na+]	–	–	–	–	–	–
100	57.6	99.8	C=C[C@]1(C)C[C@@H](OC(=O)NC(=O)c2ccc(OC)cc2)[C@]2(C)[C@H](C)CC[C@]3(CCC(=O)[C@@H]32)[C@@H](C)[C@@H]1OP(=O)([O-])[O-].[Na+].[Na+]	–	–	–	–	–	–
–	–	–	C=C[C@]1(C)C[C@@H](OC(=O)NC(=O)c2ccc(OC)cc2)[C@]2(C)[C@H](C)CC[C@]3(CCC(=O)[C@@H]32)[C@@H](C)[C@@H]1O	0.0625 (≈ 0.126 µM)	0.0625 (≈ 0.126 µM)	0.0625 (≈ 0.126 µM)	0.125 (≈ 0.251 µM)	0.0625 (≈ 0.126 µM)	–

SMILES	remaining at 8 h, 10 mg/ml [14] [%]	solubility [18] [mg/mL]	remaining at 336 h, 10 mg/ml [20] [%]	MIC (Staphylococcus aureus [1]) [µg/mL]	MIC [2] [µg/mL]	MIC [4] [µg/mL]	MIC (Streptococcus pneumoniae) [µg/mL]	MIC (Staphylococcus aureus [3]; [23]) [µg/mL]	other results
CC[C@]1(C)C[C@@H](OC(=O)NC(=O)c2ccc(OP(=O)([O-])[O-])cc2)[C@]2(C)[C@H](C)CC[C@]3(CCC(=O)[C@@H]32)[C@@H](C)[C@@H]1O.[Na+].[Na+]	100	96.8	99.6	–	–	–	–	–	LD50 [7]: 1010 mg/kg; Cmax (Rattus norvegicus [8]): 3390 ng/mL; Cmax (Rattus norvegicus [9]): 67500 ng/mL; Tmax (Rattus norvegicus [10]): 4.98 min; t1/2 (Rattus norvegicus [11]): 37.8 min; AUC (Rattus norvegicus [12]): 32600 ng·h/mL; t1/2 (Rattus norvegicus [13]): 30.6 min; Cmax (Rattus norvegicus [15]): 11300 ng/mL; Tmax (Rattus norvegicus [16]): 4.98 min; ED50 (Staphylococcus aureus [5]): 20.9 mg/kg; AUC (Rattus norvegicus [17]): 5040 ng·h/mL; Tmax (Rattus norvegicus [19]): 4.98 min; ED50 (Staphylococcus aureus [6]): 17.4 mg/kg; t1/2 (Rattus norvegicus [21]): 45 min; AUC (Rattus norvegicus [22]): 1290 ng·h/mL
